Rows were chosen to be rich in hits. Some 2.2% of all compounds tested hit in one or more screens of this group.
PAD4 FP inh – blocks human protein arginine deiminase 4; 330,000 tested, 0.41% active; recombinant PAD4, RCA probe fluorescence polarization; Q9UM07; inhibition, % at 6.36 µM;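 active means percent inhibition above a cutoff equal to the mean of all tested compounds plus 3 SD, cut at about 15% in these data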;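 further: 0% = PAD4 with RCA probe and DMSO and 100% = probe without PAD4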
Apaf-1 inh – inhibitors of human Apaf-1 apoptosome. 330,000 tested, 0.71% active. reconstituted apoptosome caspase-3 activity, DEVD-Rh110 fluorescence. inhibition, % at 20 µM. O14727; active means inhibition of at least 40% at 20 µM;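 further: plate controls were DMSO wells for no effect and DEVD-CHO caspase inhibitor wells for full effect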
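Material: reconstituted apoptosome with Apaf-1, cytochrome c, caspase-9, procaspase-3, dATP / Buffer or medium: pH 7.5 Hepes buffer with CHAPS, BSA, DTT / Also added: cytochrome c with DEVD-Rh110 / Schedule: compound with Apaf-1, dATP, procaspase-3 30 min, then 50 min reaction, room temperature / Technique: rhodamine 110 fluorescence at Ex 480/Em 540 nm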
GSTO1 counter – counter-screen for RBBP9 inhibitors: inhibitors of human GSTO1. inhibition, % at 5.96 µM. AID 1974. recombinant GSTO1, activity-based probe fluorescence polarization. 300,000 tested, 1.1% active. P78417;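 active means inhibition above the campaign mean inhibition plus 3 SD, cut at about 35% in these data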;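 further: 0% = GSTO1-1 with DMSO and 100% = wells lacking GSTO1-1 enzyme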
Rin1-Abl PPI inh – human Rin1-Abl interaction inhibition; inhibition, % at 7.35 µM; 360,000 tested, 0.4% active; AID 588664; TR-FRET Rin1/Abl binding, biochemical; in the data active means inhibition above about 5%, passing the limit was not always enough
UBC9 SUMO inh – inhibitors of human SUMOylation (UBC9); 290,000 tested, 0.36% active; HTRF SUMOylation assay, SAE1/SAE2 + UBC9, in vitro; P63279; AID 2006; inhibition, % at 35 µM; in the data active means inhibition above about 50%, passing the limit was not always enough
UBC13 inh – human UBC13 polyubiquitination inhibition. P61088. UBC13 polyubiquitin chain formation, TR-FRET. inhibition, % at 20 µM. 330,000 tested, 0.47% active; in the data active means inhibition above about 45%, passing the limit was not always enough
Numbers without * were called inactive.

For Cc1ccnc(NCc2cc(Cl)ccc2O)c1 the results were Rin1-Abl PPI inh -1.2.
Screening CCOc1cc(/C=C2\C(=O)N(c3nc(-c4ccc(Br)cc4)cs3)N=C2c2ccccc2)ccc1O returned PAD4 FP inh -10.2, Apaf-1 inh 53.4*, GSTO1 counter -47.4, Rin1-Abl PPI inh -3.0, UBC9 SUMO inh 44.8 and UBC13 inh -13.9.
Screening Nc1c(S(=O)(=O)c2cccs2)c2nc3ccccc3nc2n1CCc1ccccc1 returned PAD4 FP inh 0.1, Apaf-1 inh 70.8*, GSTO1 counter 0.5, UBC9 SUMO inh 5.4 and UBC13 inh -24.3.
Screening Cc1nn2cc(-c3ccccc3)nc2[nH]c1=O returned PAD4 FP inh 3.9, Apaf-1 inh 2.4, GSTO1 counter -5.3, Rin1-Abl PPI inh -0.9, UBC9 SUMO inh 68.3* and UBC13 inh 2.5.
Screening C#CCOCCOCCOCCNc1nc(N2CCOCC2)nc(N2CCN(C(=O)CCCCCCCCCCNC(=O)[C@H](CO)n3cc(CCCSC)nn3)CC2)n1 returned PAD4 FP inh 2.5, Apaf-1 inh 25.2, GSTO1 counter 14.3, Rin1-Abl PPI inh 4.1 and UBC13 inh 2.2.
COc1ccc(CCN2CC(C(=O)NCc3cn(C)nc3C)CCC2=O)cc1 (centres undefined) was read as Rin1-Abl PPI inh 0.7.
`COc1ccc(/C=C(\C#N)C(=O)OCC(=O)NCc2ccccc2Cl)cc1` gave PAD4 FP inh 1.1, Apaf-1 inh 6.0, GSTO1 counter 7.0, Rin1-Abl PPI inh -0.3, UBC9 SUMO inh 54.6* and UBC13 inh -2.9.
O=C(NCc1ccco1)c1cnn2c(C(F)(F)F)cc(-c3ccccc3)nc12 was read as PAD4 FP inh -1.1, Apaf-1 inh 19.8, GSTO1 counter 2.3, Rin1-Abl PPI inh 4.0, UBC9 SUMO inh 5.3 and UBC13 inh 2.0.
For CCOc1ccc(C2C=C(c3ccccc3)Nc3ncnn32)cc1 (centres undefined) the results were PAD4 FP inh -10.7, Apaf-1 inh 12.2, GSTO1 counter 5.4, UBC9 SUMO inh 51.5* and UBC13 inh 14.2.
`N/C(=N\O)c1cn(Cc2ccccc2Cl)c2ccccc12` gave PAD4 FP inh -0.5, Apaf-1 inh 1.3, GSTO1 counter -0.1, Rin1-Abl PPI inh 1.2, UBC9 SUMO inh 9.5 and UBC13 inh 5.7.
For COc1ccc2cc1Oc1ccc(cc1)CC1c3c(cc(OC)c4c3Oc3cc5c(cc3O4)CCNC5C2)CCN1C (centres undefined) the results were PAD4 FP inh -0.8, Apaf-1 inh 41.1*, GSTO1 counter -10.7, Rin1-Abl PPI inh 7.4, UBC9 SUMO inh -9.5 and UBC13 inh 110.1*.
For O=C(CCN1CCCCC1)N1CCc2c([nH]c3ccccc23)C1c1cccnc1 (centres undefined) the results were Rin1-Abl PPI inh 3.5.
`CCOc1ccccc1NC(=O)CN1C(=O)NC(Cc2c[nH]c3ccccc23)C1=O` (centres undefined) gave PAD4 FP inh -1.6, Apaf-1 inh 13.6, Rin1-Abl PPI inh 3.4 and UBC13 inh 0.4.
For CN(C1=C(NC(=O)c2ccccc2)C(=O)c2ccccc2C1=O)C1CCS(=O)(=O)C1 (centres undefined) the results were PAD4 FP inh 4.1, Apaf-1 inh 88.2*, GSTO1 counter 75.5*, Rin1-Abl PPI inh -3.9, UBC9 SUMO inh 40.6 and UBC13 inh -77.6.
CC(c1ccco1)N(C(=O)c1ccccc1NS(=O)(=O)c1ccc(Cl)c([N+](=O)[O-])c1)c1ccccn1 (centres undefined) was read as PAD4 FP inh -2.2, Apaf-1 inh 10.8, GSTO1 counter 53.8*, Rin1-Abl PPI inh 1.0, UBC9 SUMO inh 13.0 and UBC13 inh -19.6.
Screening Cc1ccc(S(=O)(=O)/N=C2\C=C(NS(=O)(=O)c3ccccc3)C(=O)c3ccccc32)cc1 returned Rin1-Abl PPI inh 0.6.
Screening O=C(Cn1ccc(NC(=O)OCc2ccccc2)nc1=O)NCCN1CCOCC1 returned PAD4 FP inh -1.6, Apaf-1 inh -9.0, Rin1-Abl PPI inh 4.0 and UBC13 inh -9.9.
`O=C1Nc2ccccc2/C1=C/c1ccc([N+](=O)[O-])cc1` gave PAD4 FP inh 2.6, Apaf-1 inh 6.7, GSTO1 counter 6.3, Rin1-Abl PPI inh -0.7, UBC9 SUMO inh 4.8 and UBC13 inh -7.5.
`COC(=O)c1ccc(CNC(=O)[C@@H]2CCCN2S(=O)(=O)c2ccccc2F)cc1` gave PAD4 FP inh -2.5, Apaf-1 inh -7.9, Rin1-Abl PPI inh 2.5 and UBC13 inh -1.6.
For Cc1ccc(S(=O)(=O)/N=C2/NC(=O)/C(=C\c3cc(Br)cc(Br)c3O)S2)cc1 the results were Apaf-1 inh 15.5, Rin1-Abl PPI inh -1.3, UBC9 SUMO inh 62.1* and UBC13 inh -110.4.
For CCC(CO)Oc1cc(NCc2ccc(F)cc2)c2ncn(C(C)C)c2c1 (centres undefined) the results were PAD4 FP inh -7.8, Apaf-1 inh 43.5*, Rin1-Abl PPI inh -1.8 and UBC13 inh 7.6.
`O=C(Nc1cccc(F)c1)Nc1nnc([C@@H]2O[C@H](CO)[C@@H](O)[C@H]2O)s1` gave Rin1-Abl PPI inh -1.9.
`COc1ccc(C(C)(C)C)cc1NC(=O)CSc1ncn[nH]1` gave Apaf-1 inh -9.0, Rin1-Abl PPI inh 1.9 and UBC13 inh 5.2.
For CC(C)(C)C(=O)NC1=NN(c2c(Cl)cc(Cl)cc2Cl)C(=O)C1 the results were PAD4 FP inh -9.8, Apaf-1 inh 67.6*, GSTO1 counter 14.0, Rin1-Abl PPI inh 1.7, UBC9 SUMO inh -5.1 and UBC13 inh -16.4.
Screening COC(=O)C1=CO[C@@H](O[C@@H]2O[C@H](CO)[C@@H](O)[C@H](O)[C@H]2O)C2C(CO)=CCC12 (some centres undefined) returned PAD4 FP inh 4.0, Apaf-1 inh 1.5, Rin1-Abl PPI inh 0.2 and UBC13 inh 10.0.
For O=C1Cc2ccccc2C(=O)N1OCc1ccc(Cl)cc1Cl the results were PAD4 FP inh -19.8, Apaf-1 inh 67.6*, GSTO1 counter 11.4, Rin1-Abl PPI inh 2.5, UBC9 SUMO inh 21.1 and UBC13 inh -9.5.
`O=c1oc2c(-c3ccc([N+](=O)[O-])cc3)cc(O)cc2s1` gave PAD4 FP inh -1.6, Apaf-1 inh 5.9, GSTO1 counter 78.3*, Rin1-Abl PPI inh 4.7, UBC9 SUMO inh 29.3 and UBC13 inh -9.6.
`CCC(C)N(CC(=O)Nc1cccc(C)c1C)C(=O)CCl` (centres undefined) gave PAD4 FP inh 0.7, Apaf-1 inh -15.3, GSTO1 counter 51.9*, Rin1-Abl PPI inh -2.0, UBC9 SUMO inh 10.4 and UBC13 inh 7.1.

Compound activity from PubChem BioAssay.
